{"data": "Assay results of several laboratories", "target": "Serine/threonine-protein kinase 32B (STK32B, Homo sapiens, UniProt Q9NY57)", "note": "Lines come from different studies, so protocols differ."}
{"assay": "cell-free assay, competition with immobilised ligand", "conditions": "1 µM", "remaining binding": "100%", "Structure (SMILES)": "FC(F)(F)c1ccc2c(c1)nc(-c1cccnc1)n2C1CC1"}
{"assay": "binding, competition with immobilised ligand", "conditions": "1 µM", "remaining binding": "90%", "Structure (SMILES)": "COc1cnc(Nc2cccc(S(N)(=O)=O)c2)nc1N1CCN(c2ccccc2)C(=O)C1"}
{"assay": "cell-free assay, competition with immobilised ligand", "conditions": "0.1 µM", "remaining binding": "93%", "Structure (SMILES)": "CS(=O)(=O)N1CCCC(NC(=O)[C@H](CCC2CCCCC2)NC(=O)c2ccc(CNC(=O)c3cnc4ccccn34)cc2)C1 (some centres unmarked)"}
{"assay": "binding, competition with immobilised ligand", "conditions": "1 µM", "remaining binding": "92%", "Structure (SMILES)": "CCN1CCN(Cc2ccc(C(=O)Nc3ccc(C)c(Oc4ccc5c(c4)CC(=O)N5)c3)cc2C(F)(F)F)CC1"}
{"assay": "cell-free assay, competition with immobilised ligand", "conditions": "1 µM", "remaining binding": "87%", "Structure (SMILES)": "O=C(Nc1cnc(Oc2ccc(F)cc2)nc1)N1CCc2ncccc2[C@@H]1c1ccc(F)cc1"}
{"assay": "binding, competition with immobilised ligand", "conditions": "1 µM", "remaining binding": "77%", "Structure (SMILES)": "O=C(NCC1CCOCC1)c1n[nH]cc1NC(=O)c1c(F)cccc1F"}
{"assay": "cell-free assay, competition with immobilised ligand", "conditions": "5 µM", "remaining binding": "84%", "Structure (SMILES)": "COc1ncc2cc3ccccc3nc2c1C#N"}
{"assay": "binding, competition with immobilised ligand", "conditions": "1 µM", "remaining binding": "100%", "Structure (SMILES)": "O=C(c1ccc(Nc2nccc(-c3cc4ccccc4s3)n2)cc1)N1CCC(N2CCCC2)CC1"}
{"assay": "binding", "conditions": "1 µM", "remaining binding": "100%", "Structure (SMILES)": "CN(C)c1nccc(-c2cnn3ncccc23)n1"}
{"assay": "binding, competition with immobilised ligand", "conditions": "1 µM", "remaining binding": "100%", "Structure (SMILES)": "Nc1ncc2c(n1)-c1c([nH]c3ccc(C#CC4CC4)cc13)CCCC2"}
{"assay": "binding", "conditions": "1 µM", "remaining binding": "89%", "Structure (SMILES)": "C[C@@H]1CCN(c2nccc(-c3cnn4ncccc34)n2)C1"}
{"assay": "cell-free assay, competition with immobilised ligand", "conditions": "1 µM", "remaining binding": "100%", "Structure (SMILES)": "C[C@@H](c1cccc(C#N)c1)n1cc(Cl)cc(C(N)=O)c1=N"}
{"assay": "binding", "conditions": "1 µM", "remaining binding": "100%", "Structure (SMILES)": "F[C@@H]1CCN(c2nccc(-c3cnn4ncccc34)n2)C1"}
{"assay": "binding, competition with immobilised ligand", "conditions": "1 µM", "remaining binding": "100%", "Structure (SMILES)": "O=C(c1ccc(Nc2ncc(Cl)c(-c3cc4ccccc4s3)n2)cc1)N1CCC(N2CCCC2)CC1"}
{"assay": "binding", "conditions": "1 µM", "remaining binding": "100%", "Structure (SMILES)": "Cc1cnn2ncc(-c3ccnc(N(C)C)n3)c2c1"}
{"assay": "cell-free assay, competition with immobilised ligand", "conditions": "1 µM", "remaining binding": "100%", "Structure (SMILES)": "Cc1c(NC(=O)c2cc(C(N)=O)nc3cc(F)ccc23)c(C(F)(F)F)nn1Cc1ccc(C#N)cc1"}
{"assay": "binding", "conditions": "1 µM", "remaining binding": "88%", "Structure (SMILES)": "CN(C)c1nccc(-c2cnc3ncccn23)n1"}
{"assay": "binding, competition with immobilised ligand", "conditions": "1 µM", "remaining binding": "100%", "Structure (SMILES)": "O=C(NCCCN1CCOCC1)c1ccc(Nc2nccc(-c3cc4ccccc4s3)n2)cc1"}
{"assay": "binding", "conditions": "1 µM", "remaining binding": "96%", "Structure (SMILES)": "N[C@@H]1CCN(c2nccc(-c3cnn4ncccc34)n2)C1"}
{"assay": "cell-free assay, competition with immobilised ligand", "conditions": "1 µM", "remaining binding": "100%", "Structure (SMILES)": "O=C1NC(c2ccccn2)Sc2ccccc21 (centres unmarked)"}
